Calls of active or inactive are those of the source. The calls are words filed in the database; no cut-off is given here.
Columns and labels:
[1] = biological target: T1, Adenosine receptor A3 (Homo sapiens) (UniProt P0DMS8); assay: Displacement of [3H]PSB-11 from human recombinant adenosine A3 receptor expressed in CHO cells at 10 uM; assay type: cell-based
T1 sequence (whole entry): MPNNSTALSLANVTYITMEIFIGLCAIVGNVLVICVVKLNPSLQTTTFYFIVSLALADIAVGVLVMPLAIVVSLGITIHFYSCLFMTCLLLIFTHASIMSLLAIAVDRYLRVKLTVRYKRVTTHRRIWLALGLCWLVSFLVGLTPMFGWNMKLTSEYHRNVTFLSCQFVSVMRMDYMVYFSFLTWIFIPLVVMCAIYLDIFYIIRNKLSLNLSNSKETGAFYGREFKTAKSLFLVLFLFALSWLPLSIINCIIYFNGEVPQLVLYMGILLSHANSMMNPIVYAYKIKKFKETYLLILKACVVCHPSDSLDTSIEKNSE
Outline: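 CHO cell membranes expressing the human receptor. Radioligands: A1 [3H]CCPA; A2B [3H]ZM241385 or [3H]PSB-603; A3 [3H]PSB-11. […] Potent compounds run at 6–7 concentrations spanning 3 orders of magnitude; Ki ± SEM.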

Adenosine receptor A2a [2] = biological target: Adenosine receptor A2a (Homo sapiens, UniProt P29274); assay: Antagonist activity human recombinant adenosine A2A receptor expressed in CHO cells assessed as inhibition of NECA-mediated [3H]cAMP accumulation after 15 mins by liquid scintillation counting; assay type: functional, cell-based
Sequence of Adenosine receptor A2a (Homo sapiens, UniProt P29274) (P29274 whole entry): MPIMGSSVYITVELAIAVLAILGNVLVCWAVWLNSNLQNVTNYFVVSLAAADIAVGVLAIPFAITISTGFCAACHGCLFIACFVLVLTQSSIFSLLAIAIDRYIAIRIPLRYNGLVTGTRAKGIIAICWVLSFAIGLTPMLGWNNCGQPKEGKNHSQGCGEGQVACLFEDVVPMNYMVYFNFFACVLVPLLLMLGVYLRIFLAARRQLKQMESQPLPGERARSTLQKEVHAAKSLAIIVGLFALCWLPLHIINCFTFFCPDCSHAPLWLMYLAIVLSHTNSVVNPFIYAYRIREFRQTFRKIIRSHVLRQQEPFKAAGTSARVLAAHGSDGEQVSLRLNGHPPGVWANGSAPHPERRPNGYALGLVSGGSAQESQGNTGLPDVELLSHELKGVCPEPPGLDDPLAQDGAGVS
Outline: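 Stably transfected CHO cells (human A2A), 200,000 cells/well, washed and preincubated 2 h at 37 °C in HBSS (pH 7.3) with 1 U/ml adenosine deaminase. Ro20-1724 (final 40 µM) added for 15 min. NECA dilutions ± a single test concentration in HBSS with 5% DMSO, in triplicate, for 15 min. Hot-lysis; cAMP quantified by [3H]cAMP competition against a standard curve; three separate experiments.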

Mus musculus [3] = assay: Anticonvulsant activity in F1 albino mouse assessed as protection against maximal electroshock-induced seizures at 100 mg/kg, ip after 0.25 hrs; assay type: functional, organism-based; set-up: dose 100 mg/kg
Outline: (§1)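 Male albino F-1 mice (18–25 g), groups of 1–5 (rotorod 2–8). Compound given ip as a suspension in 0.5% methylcellulose at 30, 100 and 300 mg/kg. Seizures by maximal electroshock or subcutaneous pentylenetetrazole; neurotoxicity by rotorod. Read at 0.5 and 4 h, with some at 0.25, 1 and 2 h. Value is the minimum active dose, with protected (or toxic)/tested animals.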

Mus musculus [4] = assay: Anticonvulsant activity in F1 albino mouse assessed as protection against maximal electroshock-induced seizures at 300 mg/kg, ip after 0.5 hrs; assay type: functional, organism-based; set-up: dose 300 mg/kg; outline: as §1
Mus musculus [5] = assay: Anticonvulsant activity in F1 albino mouse assessed as protection against maximal electroshock-induced seizures at 300 mg/kg, ip after 1 hr; assay type: functional, organism-based; set-up: dose 300 mg/kg; outline: as §1
Mus musculus [6] = assay: Anticonvulsant activity in F1 albino mouse assessed as protection against maximal electroshock-induced seizures at 300 mg/kg, ip after 4 hrs; assay type: functional, organism-based; set-up: dose 300 mg/kg; outline: as §1
Mus musculus [7] = assay: Anticonvulsant activity in F1 albino mouse assessed as protection against subcutaneous pentylenetetrazole-induced seizures at 100 mg/kg, ip after 0.5 hrs; assay type: functional, organism-based; set-up: dose 100 mg/kg; outline: as §1
Mus musculus [8] = assay: Anticonvulsant activity in F1 albino mouse assessed as protection against subcutaneous pentylenetetrazole-induced seizures at 300 mg/kg, ip after 1 hr; assay type: functional, organism-based; set-up: dose 300 mg/kg; outline: as §1
Mus musculus [9] = assay: Anticonvulsant activity in F1 albino mouse assessed as protection against subcutaneous pentylenetetrazole-induced seizures at 300 mg/kg, ip after 4 hrs; assay type: functional, organism-based; set-up: dose 300 mg/kg; outline: as §1
Mus musculus [10] = assay: Neurotoxicity in F1 albino mouse assessed as minimal motor impairment at 300 mg/kg, ip after 4 hrs by rotorod test; assay type: toxicity, organism-based; set-up: dose 300 mg/kg, route intraperitoneal; settings: in vivo; outline: as §1
Rattus norvegicus [11] = assay: Anticonvulsant activity in Sprague-Dawley albino rat assessed as protection against maximal electroshock-induced seizures at 30 mg/kg, po after 0.5 hrs; assay type: functional, organism-based; set-up: dose 30 mg/kg
Outline: (§2)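 Male Sprague-Dawley albino rats (100–150 g), groups of 4. Oral suspension in 0.5% methylcellulose/water. Protection assessed by maximal electroshock or subcutaneous pentylenetetrazole; motor impairment by rotorod. Time points 0.25–4 h. Value is protected (or toxic)/tested animals.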

Rattus norvegicus [12] = assay: Anticonvulsant activity in Sprague-Dawley albino rat assessed as protection against maximal electroshock-induced seizures at 30 mg/kg, po after 1 hr; assay type: functional, organism-based; set-up: dose 30 mg/kg; outline: as §2
Rattus norvegicus [13] = assay: Anticonvulsant activity in Sprague-Dawley albino rat assessed as protection against subcutaneous pentylenetetrazole-induced seizures at 50 mg/kg, po after 0.5 hrs; assay type: functional, organism-based; set-up: dose 50 mg/kg; outline: as §2
Rattus norvegicus [14] = assay: Anticonvulsant activity in Sprague-Dawley albino rat assessed as protection against subcutaneous pentylenetetrazole-induced seizures at 50 mg/kg, po after 1 hr; assay type: functional, organism-based; set-up: dose 50 mg/kg; outline: as §2
Rattus norvegicus [15] = assay: Anticonvulsant activity in Sprague-Dawley albino rat assessed as protection against subcutaneous pentylenetetrazole-induced seizures at 50 mg/kg, po after 4 hrs; assay type: functional, organism-based; set-up: dose 50 mg/kg; outline: as §2
Rattus norvegicus [16] = assay: Neurotoxicity in Sprague-Dawley albino rat assessed as minimal motor impairment at 30 mg/kg, po after 0.5 hrs by rotorod test; assay type: toxicity, organism-based; set-up: dose 30 mg/kg, route oral; settings: in vivo; outline: as §2
Adenosine receptor A1 [17] = biological target: T2, Adenosine receptor A1 (Homo sapiens, UniProt P30542); assay: Displacement of [3H]CCPA from human recombinant adenosine A1 receptor expressed in CHO cells; assay type: cell-based
T2 sequence (P30542 whole entry): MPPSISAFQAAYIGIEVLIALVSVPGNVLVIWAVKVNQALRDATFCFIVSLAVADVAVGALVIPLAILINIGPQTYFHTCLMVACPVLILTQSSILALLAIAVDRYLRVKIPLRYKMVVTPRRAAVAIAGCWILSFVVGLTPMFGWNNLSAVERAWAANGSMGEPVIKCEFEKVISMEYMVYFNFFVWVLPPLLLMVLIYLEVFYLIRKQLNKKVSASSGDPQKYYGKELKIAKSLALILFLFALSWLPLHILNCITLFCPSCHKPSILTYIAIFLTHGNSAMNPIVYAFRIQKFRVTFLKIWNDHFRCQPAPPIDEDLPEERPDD

Rattus norvegicus [18] = species on record: Rattus norvegicus; assay: Selectivity ratio of Ki for adenosine A1 receptor in rat brain cortical membrane to Ki for adenosine A2A receptor in rat brain striatal membrane; assay type: cell membranes
Outline: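 Ki ratios from radioligand competition binding. Rat A1 used brain cortical membranes and rat A2A used brain striatal membranes. Human A1 and A2A used membranes of CHO cells expressing the receptors. A1 radioligand [³H]CCPA; A2A radioligand [³H]MSX-2. Potent compounds were tested at 6–7 concentrations spanning 3 orders of magnitude.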

Adenosine receptor A2a [19] = biological target: Adenosine receptor A2a (Rattus norvegicus, UniProt P30543); assay: Displacement of [3H]MSX-2 from adenosine A2A receptor in rat brain striatal membrane; assay type: cell membranes
Sequence of Adenosine receptor A2a (Rattus norvegicus, UniProt P30543) (P30543 whole entry): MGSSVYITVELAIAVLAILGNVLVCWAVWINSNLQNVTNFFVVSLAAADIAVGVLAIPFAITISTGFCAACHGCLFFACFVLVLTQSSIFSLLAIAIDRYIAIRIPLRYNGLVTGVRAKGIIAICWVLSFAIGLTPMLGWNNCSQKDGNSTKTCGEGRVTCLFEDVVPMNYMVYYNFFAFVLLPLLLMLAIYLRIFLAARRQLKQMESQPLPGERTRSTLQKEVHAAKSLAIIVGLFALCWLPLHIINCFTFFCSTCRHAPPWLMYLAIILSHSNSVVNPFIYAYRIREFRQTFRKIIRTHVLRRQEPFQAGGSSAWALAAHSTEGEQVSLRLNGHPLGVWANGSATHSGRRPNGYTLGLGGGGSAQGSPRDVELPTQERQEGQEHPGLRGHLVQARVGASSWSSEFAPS

Adenosine receptor A1 [20] = biological target: T3, Adenosine receptor A1 (Rattus norvegicus, UniProt P25099); assay: Displacement of [3H]CCPA from adenosine A1 receptor in rat brain cortical membrane; assay type: cell membranes
T3 sequence (P25099 whole entry): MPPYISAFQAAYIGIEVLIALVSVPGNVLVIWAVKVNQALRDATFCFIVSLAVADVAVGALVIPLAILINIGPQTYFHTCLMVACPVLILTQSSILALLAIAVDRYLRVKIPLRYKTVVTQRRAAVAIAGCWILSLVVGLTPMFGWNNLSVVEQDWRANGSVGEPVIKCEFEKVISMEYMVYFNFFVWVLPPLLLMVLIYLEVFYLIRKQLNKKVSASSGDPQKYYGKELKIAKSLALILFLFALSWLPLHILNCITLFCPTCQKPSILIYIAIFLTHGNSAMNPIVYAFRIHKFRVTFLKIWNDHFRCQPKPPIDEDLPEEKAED

- inhibition [1]: 1%
- Kb (Adenosine receptor A2a [2]): 220 nM
- Ki (Adenosine receptor A1 [17]): 7.13 µM
- Ratio Ki (Rattus norvegicus [18]): 2
- Ki (Adenosine receptor A2a [19]): 980 nM
- Ki (Adenosine receptor A1 [20]): 2390 nM
Compound: Cn1c(=O)c2c(nc3n2CCCN3CC2CC2)n(C)c1=O
- Activity (Mus musculus [3]): Active
- Activity (Mus musculus [4]): Active
- Activity (Mus musculus [5]): inactive
- Activity (Mus musculus [6]): inactive
- Activity (Mus musculus [7]): Active
- Activity (Mus musculus [8]): inactive
- Activity (Mus musculus [9]): inactive
- Activity (Mus musculus [10]): Non-toxic
- Activity (Rattus norvegicus [11]): inactive
- Activity (Rattus norvegicus [12]): inactive
- Activity (Rattus norvegicus [13]): inactive
- Activity (Rattus norvegicus [14]): inactive
- Activity (Rattus norvegicus [15]): inactive
- Activity (Rattus norvegicus [16]): Non-toxic
